Assay results from ChEMBL document CHEMBL4152233, “Design, synthesis and anthelmintic activity of 7-keto-sempervirol analogues” (Eur J Med Chem, 2018).
Activity calls are given as the source filed them.

Key:
Schistosoma mansoni [1] = assay: Antischistosomal activity against schistosomula of Schistosoma mansoni assessed as effect on parasite phenotype by throughput high content image analysis; type: functional, organism-based
Method in brief: (§1)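 Puerto Rican (NMRI) strain cercariae were mechanically transformed to schistosomula. About 120 larvae were co-cultured with compound for 72 hr at 37 °C, 5% CO2, at 0.625% DMSO final. Controls were DMSO and auranofin. Motility and phenotype were scored by automated image analysis, with a hit threshold of ≤-0.15 (phenotype) and ≤-0.35 (motility) in ≥70% of larvae. Runs were in duplicate, and IC50 was estimated from dose-response curves.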

Schistosoma mansoni [2] = assay: Antischistosomal activity against schistosomula of Schistosoma mansoni assessed as effect on parasite motility by throughput high content image analysis; type: functional, organism-based; method in brief: as §1
Schistosoma mansoni [3] = assay: Antischistosomal activity against adult stage of Schistosoma mansoni assessed as effect on parasite motility after 72 hrs by microscopic method; type: functional, organism-based
Method in brief: (§2)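 Mice were infected percutaneously with 200 cercariae, and adults were recovered by portal perfusion at seven weeks. Three worm pairs per well in modified DMEM with 10% FCS were given compound at 50, 25, 12.5 and 6.25 µM final (0.3% DMSO) for 72 hr at 37 °C, 5% CO2. Controls were DMSO and auranofin. Worms were scored manually by microscopy at 24, 48 and 72 hr. Experiments were run in duplicate.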

Schistosoma mansoni [4] = assay: Antischistosomal activity against schistosomula of Schistosoma mansoni at 25 uM by throughput high content image analysis; type: functional, organism-based; method in brief: as §1
[5] = Cytotoxicity against human HepG2 cells after 24 hrs by MTT assay; type: cell-based
Method in brief: (§3)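 Cells were grown to about 80% confluence (HepG2 in BME, MDBK in EMEM, each with 10% FBS). They were seeded at 2.5 x10^4 per well and rested 24 hr, then exposed 24 hr to compound at 100–0.01 µM (1.25% DMSO). Controls were DMSO and 1% Triton X-100. Viability was read by MTT, and CC50 came from dose-response curves run in triplicate.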

[6] = Cytotoxicity against MDBK cells after 24 hrs by MTT assay; type: cell-based, Bos taurus; conditions: cattle; method in brief: as §3
[7] = Selectivity index, ratio of IC50 for human HepG2 cells to IC50 for antischistosomal activity against schistosomula of Schistosoma mansoni assessed as effect on parasite phenotype; type: toxicity; conditions: read-out: Ratio IC50
Method in brief: (§4)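 Selectivity index was calculated as the CC50 from the HepG2 or MDBK MTT assay divided by the schistosomula phenotype or motility IC50 from the 72 hr image-based screen.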

[8] = Selectivity index, ratio of IC50 for human HepG2 cells to IC50 for antischistosomal activity against schistosomula of Schistosoma mansoni assessed as effect on parasite motility; type: toxicity; conditions: read-out: Ratio IC50; method in brief: as §4
[9] = Selectivity index, ratio of IC50 for MDBK cells to IC50 for antischistosomal activity against schistosomula of Schistosoma mansoni assessed as effect on parasite phenotype; type: toxicity; conditions: cattle, read-out: Ratio IC50; method in brief: as §4
[10] = Selectivity index, ratio of IC50 for MDBK cells to IC50 for antischistosomal activity against schistosomula of Schistosoma mansoni assessed as effect on parasite motility; type: toxicity; conditions: cattle, read-out: Ratio IC50; method in brief: as §4
Fasciola hepatica [11] = assay: Antifasciola activity against newly excysted juveline stage of Fasciola hepatica Italian assessed as effect on parasite phenotype after 72 hrs; type: functional, organism-based
Method in brief: (§5)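 NEJs came from Italian-strain metacercariae, excysted either by pepsin/HCl or by needle rupture, then 1 hr in sodium tauroglycocholate. They were plated at 25 per well in RPMI-1640 with 1% FCS. Screening was at 25 and 12.5 µM, then titration from 10 to 0.625 µM (0.16% DMSO). Controls were DMSO and 10 µM triclabendazole. Motility and phenotype were scored at 72 hr, with IC50 from dose-response curves.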

Fasciola hepatica [12] = assay: Antifasciola activity against newly excysted juveline stage of Fasciola hepatica Italian assessed as effect on parasite motility after 72 hrs; type: functional, organism-based; method in brief: as §5
Fasciola hepatica [13] = assay: Antifasciola activity against immature stage of Fasciola hepatica Italian assessed as effect on parasite motility after 72 hrs; type: functional, organism-based
Fasciola hepatica [14] = assay: Antifasciola activity against adult stage of Fasciola hepatica Italian assessed as effect on parasite motility after 72 hrs; type: functional, organism-based
[15] = Selectivity index, ratio of IC50 for human HepG2 cells to IC50 for newly excysted juveline stage of Fasciola hepatica Italian assessed as effect on parasite phenotype; type: toxicity; conditions: read-out: Ratio IC50
Method in brief: (§6)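 Selectivity index was calculated as the CC50 from the HepG2 or MDBK MTT assay divided by the F. hepatica NEJ phenotype or motility IC50 from the 72 hr manual scoring assay.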

[16] = Selectivity index, ratio of IC50 for human HepG2 cells to IC50 for newly excysted juveline stage of Fasciola hepatica Italian assessed as effect on parasite motility; type: toxicity; conditions: read-out: Ratio IC50; method in brief: as §6
[17] = Selectivity index, ratio of IC50 for MDBK cells to IC50 for newly excysted juveline stage of Fasciola hepatica Italian assessed as effect on parasite phenotype; type: toxicity; conditions: cattle, read-out: Ratio IC50; method in brief: as §6
[18] = Selectivity index, ratio of IC50 for MDBK cells to IC50 for newly excysted juveline stage of Fasciola hepatica Italian assessed as effect on parasite motility; type: toxicity; conditions: cattle, read-out: Ratio IC50; method in brief: as §6
Schistosoma mansoni [19] = assay: Antischistosomal activity against schistosomula of Schistosoma mansoni at 10 uM by throughput high content image analysis; type: functional, organism-based; method in brief: as §1
Schistosoma mansoni [20] = assay: Antischistosomal activity against schistosomula of Schistosoma mansoni at 1 uM by throughput high content image analysis; type: functional, organism-based
Schistosoma mansoni [21] = assay: Antischistosomal activity against adult stage of Schistosoma mansoni at 50 uM after 24 to 72 hrs by microscopic method; type: functional, organism-based; method in brief: as §2
Schistosoma mansoni [22] = assay: Antischistosomal activity against adult stage of Schistosoma mansoni assessed as effect on parasite motility up to 12.5 uM after 72 hrs by microscopic method; type: functional, organism-based; method in brief: as §2
Schistosoma mansoni [23] = assay: Antischistosomal activity against adult stage of Schistosoma mansoni assessed as appearance of abnormal shaped eggs at 6.25 uM after 72 hrs by fluorescence microscopic method; type: functional, organism-based
Method in brief: (§7)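 Adult worm pairs from infected MF-1 mice were cultured 72 hr at 37 °C, 5% CO2, in modified DMEM with 10% FCS. At 72 hr, eggs were collected from each well, counted, pelleted at 200 x g, fixed in 10% formaldehyde in PBS, and viewed under natural light and a GFP filter.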

Schistosoma mansoni [24] = assay: Antischistosomal activity against adult stage of Schistosoma mansoni assessed as appearance of smaller eggs at 6.25 uM after 72 hrs by fluorescence microscopic method; type: functional, organism-based; method in brief: as §7
Schistosoma mansoni [25] = assay: Antischistosomal activity against adult stage of Schistosoma mansoni assessed as loss of lateral spine in eggs at 6.25 uM after 72 hrs by fluorescence microscopic method; type: functional, organism-based; method in brief: as §7
Schistosoma mansoni [26] = assay: Antischistosomal activity against adult stage of Schistosoma mansoni assessed as irregular auto-fluorescence of eggs at 6.25 uM after 72 hrs by fluorescence microscopic method; type: functional, organism-based; method in brief: as §7
Schistosoma mansoni [27] = assay: Antischistosomal activity against male adult stage of Schistosoma mansoni assessed as tegumental disruption throughtout the whole body at 25 uM after 72 hrs by osmium tetroxide staining-based scanning electron microscopic method; type: functional, organism-based
Schistosoma mansoni [28] = assay: Antischistosomal activity against male adult stage of Schistosoma mansoni assessed as loss of spinous tubercles natural shape at 25 uM after 72 hrs by osmium tetroxide staining-based scanning electron microscopic method; type: functional, organism-based
Schistosoma mansoni [29] = assay: Antischistosomal activity against female adult stage of Schistosoma mansoni assessed as tegumental disruption throughtout the whole body at 25 uM after 72 hrs by osmium tetroxide staining-based scanning electron microscopic method; type: functional, organism-based
Schistosoma mansoni [30] = assay: Antischistosomal activity against female adult stage of Schistosoma mansoni assessed as loss of spinous tubercles natural shape at 25 uM after 72 hrs by osmium tetroxide staining-based scanning electron microscopic method; type: functional, organism-based
Fasciola hepatica [31] = assay: Antifasciola activity against adult stage of Fasciola hepatica Italian assessed as decoration of ventral surface by swollen tegumantal ridges and smaller spines at 40 uM after 72 hrs by osmium tetroxide staining-based scanning electron microscopic method; type: functional, organism-based
Fasciola hepatica [32] = assay: Antifasciola activity against immature stage of Fasciola hepatica Italian assessed as loss of spines on ventral surface at 13.3 uM after 72 hrs by osmium tetroxide staining-based scanning electron microscopic method; type: functional, organism-based
Fasciola hepatica [33] = assay: Antifasciola activity against immature stage of Fasciola hepatica Italian assessed as sloughing of tegument at 13.3 uM after 72 hrs by osmium tetroxide staining-based scanning electron microscopic method; type: functional, organism-based
Fasciola hepatica [34] = assay: Antifasciola activity against immature stage of Fasciola hepatica Italian assessed as exposure of basal lamina at 13.3 uM after 72 hrs by osmium tetroxide staining-based scanning electron microscopic method; type: functional, organism-based

SMILES | IC50 (Schistosoma mansoni [1]) [µM] | IC50 (Schistosoma mansoni [2]) [µM] | IC50 (Schistosoma mansoni [3]) [µM] | Activity (Schistosoma mansoni [4]) | CC50 at 24 h [5] [µM] | CC50 at 24 h [6] [µM] | selectivity ratio [7] | selectivity ratio [8] | selectivity ratio [9] | selectivity ratio [10] | IC50 (Fasciola hepatica [11]) [µM] | IC50 (Fasciola hepatica [12]) [µM] | IC50 (Fasciola hepatica [13]) [µM] | IC50 (Fasciola hepatica [14]) [µM] | selectivity ratio [15] | selectivity ratio [16] | selectivity ratio [17] | selectivity ratio [18] | further results
COc1ccc2c(c1)[C@@]1(C)CCCC(C)(C)[C@@H]1CC2=O (relative stereo) | 14.2 | 10.3 | > 50 | Active | 33.1 | 70.6 | 2.3 | 3.2 | 5 | 6.9 | 9.9 | 8.4 | 14.6 | 39.9 | 3.3 | 3.9 | 7.1 | 8.3 | –
CC1(C)CCC[C@]2(C)c3ccc(O)cc3CC[C@@H]12 | 6.8 | 6.3 | 19.9 | Active | 25.6 | 32.5 | 3.8 | 4.1 | 4.8 | 5.2 | 3.2 | 2.5 | 10.4 | 28.4 | 8 | 10.2 | 10.2 | 13 | Activity (Schistosoma mansoni [19]): Active; Activity (Schistosoma mansoni [20]): inactive; Activity (Schistosoma mansoni [21]): Active; Activity (Schistosoma mansoni [22]): Active; Activity (Schistosoma mansoni [23]): Active; Activity (Schistosoma mansoni [24]): Active; Activity (Schistosoma mansoni [25]): Active; Activity (Schistosoma mansoni [26]): Active; Activity (Schistosoma mansoni [27]): Active; Activity (Schistosoma mansoni [28]): Active; Activity (Schistosoma mansoni [29]): Active; Activity (Schistosoma mansoni [30]): Active; Activity (Fasciola hepatica [31]): Active; Activity (Fasciola hepatica [32]): Active; Activity (Fasciola hepatica [33]): Active; Activity (Fasciola hepatica [34]): Active
